Data set [1] addresses Trypsin (Homo sapiens, UniProt P07477+P07478+P35030). Kind of data set: Inhibition of trypsin (unknown origin) pre-incubated for 30 mins before N-Boc-FSR-AMC substrate addition and measured after 30 mins. The class given is protein assay.
Data set [2] concerns the target Prothrombin (Homo sapiens, UniProt P00734). Description: Inhibition of thrombin (unknown origin) pre-incubated for 30 mins before N-Boc-FSR-AMC substrate addition and measured after 30 mins. In a few lines: (§1)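 Inhibitor (1:2 or 1:3 dilutions) or 2% DMSO for 30 min at rt, then N-Boc-FSR-AMC at 20 µM final. Fluorescence (ex 350/em 440) read every 60 s for 30 min. Slopes normalized to DMSO for dose-response; triplicates.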

In data set [3] the target is Coagulation factor X (Homo sapiens, UniProt P00742). Kind of data set: Inhibition of factor 10a (unknown origin) pre-incubated for 30 mins before N-Boc-FSR-AMC substrate addition and measured after 30 mins. In a few lines:
as §1

A short description of data set [4]: Stability in DMEM supplemented with 10% (v/v) fetal bovine serum at 10 uM at 37 degC assessed as half life by HPLC-MS method. The format is physicochemical. Conditions: cattle, DMEM with 10% (v/v) fetal bovine serum. In a few lines:
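Compound at 10 µM (0.2% DMSO) in DMEM with 10% FBS, 2 mM L-glutamine and 1% penicillin/streptomycin, plus 10 µM triazole internal standard, held at 37 °C. Sampled hourly to 10 h, then at 24 h, by HPLC-MS in SIM mode for parent and hydrolysis product.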

Structures are written as SMILES. A value given as a limit tells only on which side of the number the result lay.

From ChEMBL document CHEMBL4196210, “Depsipeptides Featuring a Neutral P1 Are Potent Inhibitors of Kallikrein-Related Peptidase 6 with On-Target Cellular Activity” (J Med Chem, 2018) come the findings set out here.

Chain of Coagulation factor X (P00742 41-179 limits assumed): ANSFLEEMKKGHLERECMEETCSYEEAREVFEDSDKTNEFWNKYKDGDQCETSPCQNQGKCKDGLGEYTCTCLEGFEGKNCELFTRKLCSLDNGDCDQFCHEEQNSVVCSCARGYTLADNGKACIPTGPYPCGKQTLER
Chain of Coagulation factor X (P00742 235-488 limits assumed): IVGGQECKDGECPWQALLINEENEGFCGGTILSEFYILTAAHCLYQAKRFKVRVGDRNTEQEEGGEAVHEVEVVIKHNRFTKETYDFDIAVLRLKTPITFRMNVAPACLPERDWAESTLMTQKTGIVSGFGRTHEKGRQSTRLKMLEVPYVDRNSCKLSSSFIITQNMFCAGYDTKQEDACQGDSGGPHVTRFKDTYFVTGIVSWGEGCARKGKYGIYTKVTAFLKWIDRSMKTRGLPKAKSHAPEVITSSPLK

A word on the IC50: it is the concentration needed to halve the response being measured. A lower IC50 goes with greater potency. Molecule `Cc1nn(-c2ccccc2)c(C)c1NC(=O)COC(=O)c1c(C)[nH]c2ccccc12` displayed an IC50 in data set [1] above 200 µM.

With `Cc1nn(-c2ccccc2)c(C)c1NC(=O)COC(=O)Cc1c(C)[nH]c2cccnc12`, the IC50 in data set [1] was 61 µM.

For the molecule `Cc1nn(-c2ccccc2)c(C)c1NC(=O)COC(=O)Cn1c(C)nc2ccccc21`, the IC50 in data set [1] was above 200 µM.

With `Cc1nn(-c2ccccc2)c(C)c1NC(=O)COC(=O)Cn1c(C)csc1=O`, the IC50 in data set [1], in data set [2] and in data set [3] was above 200 µM each time.

Turning to `Cc1[nH]c2cccnc2c1CC(=O)NCC(=O)Nc1onc(-c2ccccc2)c1C`, the IC50 in data set [1] amounted to 50 µM.

As to `Cc1[nH]c2ccccc2c1CC(=O)OCC(=O)Nc1ccc(N2CCOCC2)cc1`, the IC50 in data set [1] was above 200 µM.

For the molecule `Cc1nn(-c2ccccc2)c(C)c1NC(=O)CNC(=O)Cc1c(C)[nH]c2cc(C(=N)N)ccc12`, the IC50 in data set [1] was 2.5 µM.

In the case of `Cc1nn(C)c(C)c1NC(=O)CNC(=O)Cc1c(C)[nH]c2cccnc12`, the IC50 in data set [1] is above 50 µM.

Molecule `Cc1nn(-c2ccccc2)c(C)c1NC(=O)COC(=O)CCc1c(C)[nH]c2ccccc12` gave an IC50 in data set [1] above 200 µM.

For the molecule `Cc1nn(-c2ccccc2)c(C)c1NC(=O)COC(=O)Cc1c(C)[nH]c2ccc(C(=N)N)cc12`, the IC50 in data set [1] worked out at 19 µM.

`Cc1[nH]c2ccccc2c1CC(=O)NCC(=O)Nc1cnn(-c2ccccc2)c1C` showed an IC50 in data set [1] of 34 µM.

In turn, `Cc1nn(-c2ccccc2)c(C)c1NC(=O)COC(=O)Cc1c(C)n(C)c2ccccc12` came in with an IC50 in data set [1] above 200 µM.

`Cc1nn(-c2ccccc2)c(C)c1NC(=O)COC(=O)Cc1c(C)[nH]c2cccc(Cl)c12` returned a half-inhibitory concentration (IC50) in data set [1] above 200 µM.

The term half-life denotes the time in which the quantity being followed falls by half. In turn, `Cc1nn(-c2ccccc2)c(C)c1NC(=O)C(OC(=O)C(C)c1c(C)[nH]c2ccccc12)C(F)(F)F` (centres undefined) yielded an IC50 in data set [1] of 61 µM. Moreover, in data set [4], the half-life at 10 µM is 101 min.

On to `Cc1nn(-c2ccccc2)c(C)c1NC(=O)COC(=O)Cc1ccccc1`, for which the IC50 in data set [1], in data set [2] and in data set [3] was above 200 µM in each case.

In data set [1], `C#Cc1ccc2c(CC(=O)OCC(=O)Nc3c(C)nn(-c4ccccc4)c3C)c(C)[nH]c2c1` displayed an IC50 of 24 µM.

In the case of `Cc1nn(-c2ccccc2)c(C)c1NC(=O)COC(=O)C(c1c(C)[nH]c2ccccc12)C(F)(F)F` (centres undefined), the IC50 in data set [1] is above 200 µM.

The molecule `Cc1nn(-c2ccccc2)c(C)c1NC(=O)COC(=O)Cc1c(C)[nH]c2ncccc12` returned an IC50 in data set [1] above 200 µM.

`Cc1nn(-c2ccccc2)c(C)c1NC(=O)COC(=O)C(C)c1c(C)[nH]c2ccccc12` (centres undefined) gave an IC50 in data set [1] above 200 µM. Moreover, the half-life at 10 µM in data set [4] was 912 min.

The molecule `Cc1nn(-c2ccccc2)c(C)c1NC(=O)COC(=O)Cc1c(C)[nH]c2ccncc12` showed an IC50 in data set [1] of 25 µM. In other words, the double-digit micromolar range.

In data set [1], `C#Cc1[nH]c2ccccc2c1CC(=O)OCC(=O)Nc1c(C)nn(-c2ccccc2)c1C` gave an IC50 above 200 µM.

For the molecule `Cc1nn(-c2ccccc2)c(C)c1NC(=O)COC(=O)C(C)(C)c1c(C)[nH]c2ccccc12`, the IC50 in data set [1] is above 200 µM.

The molecule `Cc1nn(-c2ccccc2)c(C)c1NC(=O)COC(=O)Cc1c[nH]c2ccccc12` came in with an IC50 in data set [1] of 150 µM. In addition, in data set [4], the half-life at 10 µM was 27 min.

In the case of `Cc1nn(-c2ccccc2)c(C)c1NC(=O)COC(=O)Cc1c(C)[nH]c2cnccc12`, the IC50 in data set [1] was found to be 0.33 µM. This counts as sub-micromolar.

The molecule `C#Cc1ccc2[nH]c(C)c(CC(=O)OCC(=O)Nc3c(C)nn(-c4ccccc4)c3C)c2c1` came in with an IC50 in data set [1] of 26 µM. This IC50 lies about 79-fold higher than the previous one.

As for `NCc1ccc(NC(=O)c2c([O-])ccc[n+]2Cc2nccn2Cc2ccccc2)cc1`, the IC50 in data set [1] was 0.18 µM; in data set [2] it was above 50 µM; in data set [3] it was above 50 µM.

In data set [1], `Cc1nn(-c2ccccc2)c(C)c1NC(=O)COC(=O)Cc1c(C)[nH]c2ccc(Cl)cc12` showed an IC50 of 34 µM. This lies in the double-digit micromolar range.

Turning to `C#Cc1cccc2[nH]c(C)c(CC(=O)OCC(=O)Nc3c(C)nn(-c4ccccc4)c3C)c12`, the IC50 in data set [1] was above 50 µM.

The molecule `Cc1nn(-c2ccccc2)c(C)c1NC(=O)C(NC(=O)Cc1c(C)[nH]c2ccccc12)C(F)(F)F` (centres undefined) yielded an IC50 in data set [1] above 200 µM.

As to `Cc1nn(-c2ccccc2)c(C)c1NC(=O)COC(=O)Cc1c(C(C)C)[nH]c2ccccc12`, the IC50 in data set [1] was above 200 µM.

Regarding `Cc1nn(-c2ccccc2)c(C)c1NC(=O)CCOC(=O)Cc1c(C)[nH]c2ccccc12`, the IC50 in data set [1] was above 200 µM.

`Cc1nn(-c2ccccc2)c(C)c1NC(=O)C(OC(=O)Cc1c(C)[nH]c2ccccc12)C(F)(F)F` (centres undefined) had a half-maximal inhibitory concentration (IC50) in data set [1] of 0.38 µM. In data set [4], the half-life at 10 µM is 25.5 min.

Take `Cc1nn(-c2ccccc2)c(C)c1NC(=O)COC(=O)Cn1c(C)cc2ccccc21`: the IC50 is 38 to 70 µM in data set [1], above 200 µM in data set [2] and above 200 µM in data set [3]. Also, in data set [4], the half-life at 10 µM is 33.6 min.

Turning to `Cc1[nH]c2ccccc2c1CC(=O)OCC(=O)Nc1cncnc1`, the IC50 in data set [1] was above 200 µM.

For `Cc1nn(-c2ccccc2)c(C)c1NC(=O)COC(=O)Cn1c(=O)oc2ccccc21`, the IC50 in data set [1] is 190 µM; in data set [2] it was above 200 µM; in data set [3], above 200 µM.

In the case of `Cc1nn(-c2ccccc2)c(C)c1NC(=O)COC(=O)Cn1cnc2ccccc2c1=O`, the IC50 in data set [1], in data set [2] and in data set [3] was above 200 µM throughout.

`Cc1nn(-c2ccccc2)cc1NC(=O)CNC(=O)Cc1c(C)[nH]c2ccccc12` registered an IC50 in data set [1] above 200 µM.
